Results on three compounds are retold here after ChEMBL document CHEMBL2062487, “Design, synthesis and evaluation of clinafloxacin triazole hybrids as a new type of antibacterial and antifungal agents” (2012).

Converted amounts (≈) assume the structure as drawn.

Assay [1] relates to Staphylococcus aureus. Nature of the assay: Antibacterial activity against methicillin-resistant Staphylococcus aureus N 315 by two fold broth dilution method. To be noted: N315. Format: functional. Put shortly:
(§1)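 Twofold broth dilution in 96-well microtest plates following NCCLS guidance. Endpoint is the MIC (µg/mL), the lowest concentration that inhibits growth. Clinafloxacin, chloramphenicol and fluconazole served as positive controls.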
(In broth dilution the organism is exposed to a series of concentrations in liquid medium.)

In assay [2] the test system is Staphylococcus aureus. Briefly: Antibacterial activity against Staphylococcus aureus ATCC […] by two fold broth dilution method. In kind it is functional. The procedure, abridged:
(§2)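 MIC was determined by twofold broth dilution in microplates, following NCCLS recommendations. Clinafloxacin, chloramphenicol and fluconazole served as positive controls. Values are given in μg/mL.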

In a further assay the test system is Bacillus subtilis. Briefly: Antibacterial activity against Bacillus subtilis ATCC 6633 by two fold broth dilution method. In kind it is functional. The procedure, abridged: as §2
Assay [3] concerns Micrococcus luteus. Nature of the assay: Antibacterial activity against Micrococcus luteus ATCC 4698 by two fold broth dilution method. In kind it is functional. The following applies: NCTC 2665. The procedure, abridged: as §2
A further assay concerns Escherichia coli. Nature of the assay: Antibacterial activity against Escherichia coli JM109 by two fold broth dilution method. Format: functional. The procedure, abridged:
as §2

In a further assay the test system is Shigella dysenteriae. Briefly: Antibacterial activity against Shigella dysenteriae by two fold broth dilution method. Format: functional. The procedure, abridged: as §1
In the next assay the test system is Pseudomonas aeruginosa. Nature of the assay: Antibacterial activity against Pseudomonas aeruginosa by two fold broth dilution method. In kind it is functional. Put shortly: as §2
The nature of assay [4]: Antibacterial activity against Bacillus proteus by two fold broth dilution method. In kind it is functional. Put shortly:
as §2

Another assay relates to Candida albicans. Briefly: Antifungal activity against Candida albicans ATCC 76615 by two fold broth dilution method. In kind it is functional. The procedure, abridged:
as §2

The subject of another assay is Candida. Briefly: Antifungal activity against Candida mycoderma by two fold broth dilution method. Format: functional. The procedure, abridged:
as §2

Assay [5] concerns Micrococcus luteus. Briefly: Ratio of chloramphenicol MIC to compound MIC for Micrococcus luteus ATCC 4698. Format: functional, NCTC 2665.
For the next assay, the system named is Bacillus. Briefly: Ratio of clinafloxacin MIC to compound MIC for Bacillus proteus. In kind it is functional.

On to `Cc1ccc(C2(Cn3cncn3)CO2)cc1` (racemic), for which the MIC came to 512 µg/mL (≈ 2380 µM) in the assay on Staphylococcus aureus [1]; 256 µg/mL (≈ 1190 µM) against Staphylococcus aureus [2]; 8 µg/mL (≈ 37.2 µM) against Bacillus subtilis; 1 µg/mL (≈ 4.65 µM) in the assay with Micrococcus luteus [3]; 256 µg/mL (≈ 1190 µM) against Escherichia coli; 256 µg/mL (≈ 1190 µM) in the assay with Shigella dysenteriae. The MIC in the assay with Pseudomonas aeruginosa came to 256 µg/mL (≈ 1190 µM); in assay [4] it was 256 µg/mL (≈ 1190 µM); against Candida albicans it was 256 µg/mL (≈ 1190 µM); against Candida, 1 µg/mL (≈ 4.65 µM). Further, in the assay on Micrococcus luteus [5], the Ratio is 8.

Turning to `O=C(O)c1cn(C2CC2)c2c(Cl)c(N3CCC(NCC(O)(Cn4cncn4)c4ccc(F)cc4F)C3)c(F)cc2c1=O` (racemic), the MIC turned out to be 0.25 µg/mL (≈ 0.415 µM) against Staphylococcus aureus [1]; 0.5 µg/mL (≈ 0.829 µM) with Staphylococcus aureus [2]; 0.5 µg/mL (≈ 0.829 µM) in the assay with Bacillus subtilis; 0.5 µg/mL (≈ 0.829 µM) in the assay on Micrococcus luteus [3]; 1 µg/mL (≈ 1.66 µM) in the assay with Escherichia coli; 0.5 µg/mL (≈ 0.829 µM) against Shigella dysenteriae. Moreover, the MIC against Pseudomonas aeruginosa amounted to 0.5 µg/mL (≈ 0.829 µM); in [4], 0.25 µg/mL (≈ 0.415 µM); against Candida albicans, 0.5 µg/mL (≈ 0.829 µM); against Candida, 0.5 µg/mL (≈ 0.829 µM). Further, in the assay with Bacillus, the Ratio is 2.

Take `Clc1ccc(C2(Cn3cncn3)CO2)c(Cl)c1` (racemic): the MIC with Staphylococcus aureus [1] turned out to be 256 µg/mL (≈ 948 µM); with Staphylococcus aureus [2], 256 µg/mL (≈ 948 µM); against Bacillus subtilis it was 32 µg/mL (≈ 118 µM); in the assay with Micrococcus luteus [3], 32 µg/mL (≈ 118 µM); in the assay on Escherichia coli it was 256 µg/mL (≈ 948 µM); in the assay on Shigella dysenteriae it was 64 µg/mL (≈ 237 µM). Also, the minimal inhibitory concentration (MIC) worked out at 128 µg/mL (≈ 474 µM) against Pseudomonas aeruginosa, 64 µg/mL (≈ 237 µM) in assay [4], 32 µg/mL (≈ 118 µM) against Candida albicans and 16 µg/mL (≈ 59.2 µM) with Candida.

As usually defined, the MIC is the least concentration at which growth counts as inhibited. Low values mean a more susceptible organism, high ones a less susceptible organism.
